The text below walks through data of ChEMBL document CHEMBL4368872, “Synthesis and anticonvulsant activity of phenoxyacetyl derivatives of amines, including aminoalkanols and amino acids” (Medchemcomm, 2018).

Active and inactive are the calls of the source. The calls are words filed in the database; no cut-off is given here.

For data set [1], the system named is Mus musculus. Kind of data set: Anticonvulsant activity in CF-1 mouse model of maximal electroshock-induced seizure assessed as suppression of tonic hind limb extension at 30 mg/kg, ip measured at 0.5 hrs post dose. It counts as functional, organism-based. The procedure, abridged:
(§1)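 Mice dosed i.p. and given maximal electroshock at 50 mA. Read-out is protection, reported as number protected / number tested at 0.25, 0.5, 1 and 4 h after dosing.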
Background: Protection in the maximal electroshock model is a classic sign of anticonvulsant action.

Data set [2] relates to Mus musculus. Nature of the data set: Anticonvulsant activity in CF-1 mouse model of maximal electroshock-induced seizure assessed as suppression of tonic hind limb extension at 300 mg/kg, ip measured at 0.5 hrs post dose. It counts as functional, organism-based. The procedure, abridged:
as §1

Data set [3] can be described thus: Neurotoxicity in CF-1 mouse at 30 mg/kg, ip measured after 0.5 hrs by rotarod test. The following applies: in vivo. It counts as toxicity, organism-based. An outline of the steps: (§2)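 Mice dosed i.p. were placed on a 1 in. knurled rod turning at 6 rpm. Toxicity was scored as failure to keep balance for at least 1 min, i.e. falling off three or more times. Results are reported as animals showing toxicity / animals tested at each time point.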
For orientation: Falling from the rotarod earlier than controls is read as motor impairment.

A short description of data set [4]: Neurotoxicity in CF-1 mouse at 100 mg/kg, ip measured after 0.5 hrs by rotarod test. It counts as toxicity, organism-based. The following applies: in vivo. The procedure, abridged: as §2
The nature of data set [5]: Neurotoxicity in CF-1 mouse at 300 mg/kg, ip measured after 0.5 hrs by rotarod test. The format is toxicity, organism-based. The following applies: in vivo. An outline of the steps: as §2
The subject of data set [6] is Mus musculus. Kind of data set: Anticonvulsant activity in CF-1 mouse assessed as protection against 44 mA current-induced seizure at 30 mg/kg, ip after 0.5 hrs by 6 Hz psychomotor test. The format is functional, organism-based. An outline of the steps: (§3)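 Mice dosed i.p. (30, 100, 300 mg/kg; one line at 120 mg/kg read at 15 min). Corneal stimulation at 6 Hz, 44 mA for 3 s from a constant-current device induces a psychomotor seizure with stunned posture, forelimb automatisms, clonus, vibrissae twitching and Straub tail. Scored as number of animals protected / number tested (4 per group) at 0.5 and 2 h.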

Data set [7] has as its system Mus musculus. Kind of data set: Anticonvulsant activity in CF-1 mouse assessed as protection against 44 mA current-induced seizure at 100 mg/kg, ip after 0.5 hrs by 6 Hz psychomotor test. The format is functional, organism-based. An outline of the steps: as §3
In data set [8] the test system is Mus musculus. Nature of the data set: Anticonvulsant activity in CF-1 mouse assessed as protection against 44 mA current-induced seizure at 300 mg/kg, ip after 0.5 hrs by 6 Hz psychomotor test. It counts as functional, organism-based. The procedure, abridged:
as §3

Data set [9] relates to Mus musculus. Nature of the data set: Anticonvulsant activity in CF-1 mouse assessed as protection against 44 mA current-induced seizure at 30 mg/kg, ip after 2 hrs by 6 Hz psychomotor test. The format is functional, organism-based. The procedure, abridged: as §3
The subject of data set [10] is Mus musculus. Kind of data set: Anticonvulsant activity in CF-1 mouse assessed as protection against 44 mA current-induced seizure at 100 mg/kg, ip after 2 hrs by 6 Hz psychomotor test. The format is functional, organism-based. The procedure, abridged:
as §3

Data set [11] relates to Mus musculus. Nature of the data set: Anticonvulsant activity in CF-1 mouse model of maximal electroshock-induced seizure assessed as suppression of tonic hind limb extension at 30 mg/kg, ip measured at 2 hrs post dose. The format is functional, organism-based.
For data set [12], the system named is Mus musculus. Kind of data set: Anticonvulsant activity in CF-1 mouse model of maximal electroshock-induced seizure assessed as suppression of tonic hind limb extension at 100 mg/kg, ip measured at 2 hrs post dose. It counts as functional, organism-based.
A short description of data set [13]: Neurotoxicity in CF-1 mouse at 30 mg/kg, ip measured after 2 hrs by rotarod test. The note with it: in vivo. It counts as toxicity, organism-based. The procedure, abridged: as §2
Data set [14] can be described thus: Neurotoxicity in CF-1 mouse at 100 mg/kg, ip measured after 2 hrs by rotarod test. It counts as toxicity, organism-based. The note with it: in vivo. The procedure, abridged: as §2
Data set [15] can be described thus: Neurotoxicity in CF-1 mouse at 300 mg/kg, ip measured after 2 hrs by rotarod test. The format is toxicity, organism-based. The note with it: in vivo. The procedure, abridged:
as §2

For data set [16], the system named is Mus musculus. Nature of the data set: Anticonvulsant activity in CF-1 mouse model of maximal electroshock-induced seizure assessed as suppression of tonic hind limb extension at 100 mg/kg, ip measured at 0.5 hrs post dose. It counts as functional, organism-based. The procedure, abridged:
as §1

The subject of data set [17] is Mus musculus. Kind of data set: Anticonvulsant activity in CF-1 mouse assessed as protection against 44 mA current-induced seizure at 300 mg/kg, ip after 2 hrs by 6 Hz psychomotor test. The format is functional, organism-based. The procedure, abridged:
as §3

Data set [18] is described as follows: Neurotoxicity in Sprague-Dawley rat at 30 mg/kg, po measured after 4 hrs by rotarod test. It counts as toxicity, organism-based. The following applies: in vivo. An outline of the steps:
(§4)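 Rat neurotoxicity after i.p. or p.o. dosing was scored as animals impaired / animals tested at each time point. For p.o. dosing, TD50 was obtained by probit analysis.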

A short description of data set [19]: Neurotoxicity in Sprague-Dawley rat at 30 mg/kg, po measured after 2 hrs by rotarod test. The format is toxicity, organism-based. The following applies: in vivo. An outline of the steps:
as §4

For data set [20], the system named is Mus musculus. Nature of the data set: Anticonvulsant activity in CF-1 mouse model of maximal electroshock-induced seizure assessed as suppression of tonic hind limb extension at 100 mg/kg, ip measured at 1 hr post dose. The format is functional, organism-based. An outline of the steps:
as §1

Data set [21] deals with Mus musculus. Nature of the data set: Anticonvulsant activity in CF-1 mouse model of maximal electroshock-induced seizure assessed as suppression of tonic hind limb extension at 30 mg/kg, ip measured at 4 hrs post dose. The format is functional, organism-based. An outline of the steps:
as §1

Data set [22] relates to Mus musculus. Nature of the data set: Anticonvulsant activity in CF-1 mouse model of maximal electroshock-induced seizure assessed as suppression of tonic hind limb extension at 100 mg/kg, ip measured at 4 hrs post dose. It counts as functional, organism-based. An outline of the steps: as §1
Data set [23] relates to Mus musculus. Nature of the data set: Anticonvulsant activity in CF-1 mouse model of maximal electroshock-induced seizure assessed as suppression of tonic hind limb extension at 300 mg/kg, ip measured at 4 hrs post dose. The format is functional, organism-based. The procedure, abridged:
as §1

Data set [24] has as its system Mus musculus. Nature of the data set: Anticonvulsant activity in CF-1 mouse model of subcutaneous pentylenetetrazole-induced seizure assessed as reduction in convulsions at 30 mg/kg, ip measured at 0.5 hrs post dose. The format is functional, organism-based. The procedure, abridged:
(§5)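 Mice dosed i.p., then given pentylenetetrazole 85 mg/kg in 0.9% NaCl s.c. into the posterior midline of the neck. Seizures watched for at least 30 min. Scored as protected / tested at 0.5 and 4 h.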

The test system of data set [25] is Mus musculus. Nature of the data set: Anticonvulsant activity in CF-1 mouse model of subcutaneous pentylenetetrazole-induced seizure assessed as reduction in convulsions at 100 mg/kg, ip measured at 0.5 hrs post dose. It counts as functional, organism-based. The procedure, abridged: as §5
In data set [26] the test system is Mus musculus. Kind of data set: Anticonvulsant activity in CF-1 mouse model of subcutaneous pentylenetetrazole-induced seizure assessed as reduction in convulsions at 300 mg/kg, ip measured at 0.5 hrs post dose. The format is functional, organism-based. The procedure, abridged:
as §5

The subject of data set [27] is Mus musculus. Kind of data set: Anticonvulsant activity in CF-1 mouse model of subcutaneous pentylenetetrazole-induced seizure assessed as reduction in convulsions at 30 mg/kg, ip measured at 4 hrs post dose. The format is functional, organism-based. An outline of the steps: as §5
In data set [28] the test system is Mus musculus. Nature of the data set: Anticonvulsant activity in CF-1 mouse model of subcutaneous pentylenetetrazole-induced seizure assessed as reduction in convulsions at 100 mg/kg, ip measured at 4 hrs post dose. It counts as functional, organism-based. The procedure, abridged:
as §5

The test system of data set [29] is Mus musculus. Nature of the data set: Anticonvulsant activity in CF-1 mouse model of subcutaneous pentylenetetrazole-induced seizure assessed as reduction in convulsions at 300 mg/kg, ip measured at 4 hrs post dose. The format is functional, organism-based. The procedure, abridged: as §5
A short description of data set [30]: Neurotoxicity in CF-1 mouse at 100 mg/kg, ip measured after 1 hr by rotarod test. The note with it: in vivo. The format is toxicity, organism-based. The procedure, abridged: as §2
Data set [31] can be described thus: Neurotoxicity in CF-1 mouse at 30 mg/kg, ip measured after 4 hrs by rotarod test. The format is toxicity, organism-based. The following applies: in vivo. The procedure, abridged:
as §2

Data set [32] is described as follows: Neurotoxicity in CF-1 mouse at 100 mg/kg, ip measured after 4 hrs by rotarod test. It counts as toxicity, organism-based. The note with it: in vivo. The procedure, abridged:
as §2

Data set [33] is described as follows: Neurotoxicity in CF-1 mouse at 300 mg/kg, ip measured after 4 hrs by rotarod test. The format is toxicity, organism-based. The note with it: in vivo. An outline of the steps:
as §2

Data set [34] concerns Rattus norvegicus. Nature of the data set: Anticonvulsant activity in Sprague-Dawley rat model of maximal electroshock-induced seizure assessed as suppression of tonic hind limb extension at 30 mg/kg, po measured at 0.25 hrs post dose. The format is functional, organism-based. An outline of the steps:
(§6)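 Rats given 30 mg/kg p.o. and tested by maximal electroshock at 150 mA. Scored as number protected / number tested (4 per group) at 0.25, 0.5, 1, 2 and 4 h after dosing.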

The subject of data set [35] is Rattus norvegicus. Kind of data set: Anticonvulsant activity in Sprague-Dawley rat model of maximal electroshock-induced seizure assessed as suppression of tonic hind limb extension at 30 mg/kg, po measured at 0.5 hrs post dose. It counts as functional, organism-based. The procedure, abridged:
as §6

In data set [36] the test system is Rattus norvegicus. Kind of data set: Anticonvulsant activity in Sprague-Dawley rat model of maximal electroshock-induced seizure assessed as suppression of tonic hind limb extension at 30 mg/kg, po measured at 1 hr post dose. The format is functional, organism-based. An outline of the steps: as §6
Data set [37] concerns Rattus norvegicus. Kind of data set: Anticonvulsant activity in Sprague-Dawley rat model of maximal electroshock-induced seizure assessed as suppression of tonic hind limb extension at 30 mg/kg, po measured at 2 hrs post dose. The format is functional, organism-based. An outline of the steps: as §6
Data set [38] in a line: Neurotoxicity in Sprague-Dawley rat at 30 mg/kg, po measured after 0.25 hrs by rotarod test. It counts as toxicity, organism-based. The following applies: in vivo. The procedure, abridged: as §4
Data set [39] can be described thus: Neurotoxicity in Sprague-Dawley rat at 30 mg/kg, po measured after 0.5 hrs by rotarod test. The note with it: in vivo. It counts as toxicity, organism-based. An outline of the steps:
as §4

Data set [40] can be described thus: Neurotoxicity in Sprague-Dawley rat at 30 mg/kg, po measured after 1 hr by rotarod test. The format is toxicity, organism-based. The following applies: in vivo. An outline of the steps:
as §4

In the case of `Cc1cccc(C)c1OCC(=O)N[C@H]1CC[C@H](OC(=O)COc2c(C)cccc2C)CC1`, the result in data set [1], in data set [2], in [6], in data set [7], in data set [8] and in data set [9] was inactive. Further, the result in [10], in [11] and in data set [12] was inactive. The Activity entry in [3], in data set [4], in data set [5], in [13], in data set [14] and in [15] was “Non-Toxic” in each case.
For the compound `Cc1cccc(OCC(=O)N[C@H]2CC[C@H](O)CC2)c1C`, the outcome in data set [1], in [16], in [6], in [9], in data set [10] and in data set [11] was inactive. Besides, the result in data set [12] was inactive. Moreover, the outcome in data set [2] and in data set [17] was Active. Further, the Activity entry in data set [3], in data set [4], in data set [13], in data set [14] and in data set [15] was “Non-Toxic” throughout.
On to `Cc1cccc(C)c1OCC(=O)NCC(C)O` (stereo not drawn), for which the Activity result is recorded as “Non-Toxic” in data set [18]; “Non-Toxic” in [19]; “Non-Toxic” in data set [3]; “Non-Toxic” in data set [4]; “Toxic” in [5]; “Non-Toxic” in [30]. The Activity result in [31], in data set [32], in data set [33], in data set [38], in data set [39] and in data set [40] was “Non-Toxic” in each case. Besides, the outcome in data set [1], in [16], in data set [20], in data set [21], in data set [22] and in data set [23] was inactive. The result in data set [24], in data set [25], in [26], in data set [27], in data set [28] and in data set [29] was inactive. Besides, the outcome in data set [34], in data set [35], in data set [36] and in [37] was inactive. Further, the result in [2] was Active.
